Publication PMC4160070 (Journal of clinical pharmacology, 2014)
Where two headings read alike, the source gives them in different places.

Tests used:
[1] = Properties of the reconstituted AP301 solution; type: physicochemical; conditions: AP301 25 mg/mL, lyophilized powder reconstituted in water for injection
Aerosol characterization = type: physicochemical
Summary of the method: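 Test compound supplied as lyophilized powder, reconstituted in water for injection to 25 mg/mL. The solution was aerosolized with an Aeroneb Solo vibrating-mesh nebulizer driven by an Aeroneb Pro-X controller. Particle distribution was measured by Next Generation Impactor at 15 L/min and by laser diffraction. Read-outs were fine particle fraction and average droplet size.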

dog = conditions: in vivo
[2] = human, in vivo, inhaled or intranasal
[3] = in vivo
healthy male subjects [4] = conditions: in vivo
healthy male subjects [5] = conditions: in vivo; remark: listed apart in the source
healthy male subjects [6] = conditions: in vivo; remark: listed apart in the source
healthy male subjects [7] = conditions: in vivo; remark: listed apart in the source
healthy male subjects [8] = conditions: in vivo; remark: listed apart in the source
healthy male subjects [9] = conditions: in vivo; remark: listed apart in the source
[10] = system: ENaC in primary type II alveolar epithelial cells; conditions: rat AEC type II cells, cited from earlier work
[11] = system: ENaC in primary type II alveolar epithelial cells; conditions: dog AEC type II cells, cited from earlier work
[12] = system: ENaC in primary type II alveolar epithelial cells; conditions: pig AEC type II cells, cited from earlier work
ENaC = conditions: cell-based studies; no reference given; cited from earlier work
[13] = system: acute lung injury (ALI) in anaesthetized domestic pigs; conditions: pigs with ALI, single nebulization of 1.0 mg/kg, observation 5 hours; cited from earlier work
animal models = conditions: various animal models; cited from earlier work
[14] = mouse, in vivo; cited from earlier work
[15] = rat, in vivo; cited from earlier work
[16] = dog, in vivo; cited from earlier work
[17] = 25 mg/mL solution, Aeroneb Solo nebulizer, laser diffraction, Apeptico Research Report, data on file
[18] = whole cell patch clamp, in the presence of AP301

C[C@@H]1NC(=O)CNC(=O)[C@H](CCC(=O)O)NC(=O)[C@@H]2CCCN2C(=O)[C@H]([C@@H](C)O)NC(=O)[C@H](CCC(=O)O)NC(=O)[C@H](CCCNC(=N)N)NC(=O)[C@H](CCC(N)=O)NC(=O)CNC(=O)[C@@H](N)CSSC[C@@H](C(=O)O)NC(=O)[C@H](Cc2ccc(O)cc2)NC(=O)[C@H](Cc2c[nH]c3ccccc23)NC(=O)[C@@H]2CCCN2C(=O)[C@H](CCCCN)NC(=O)[C@H](C)NC(=O)[C@H](CCC(=O)O)NC1=O [AP301]
osmolarity of the solution [1]: 23 mosmol/L
pH of the solution [1]: 4.40
viscosity of the solution [1]: 1.07 mPa s
average droplet size (Aerosol characterization; [17]): 3.3 μm
mean fine particle fraction (FPF) (Aerosol characterization; [17]): about 60%
FPF as determined by NGI (Aerosol characterization; Next Generation Impactor at 15 L/min): 60%
maximum recommended starting dose (MRSD) (dog): 0.1 mg/kg BW
Tmax [2]: ~5 min
AUC(0-t) ([2]; 12 mg): 0.0333 ng·h/mL
Cmax ([2]; 12 mg): 0.4 ± 0.6 ng/mL
Tmax ([2]; 12 mg): 5 min
AUC(0-t) ([2]; 30 mg): 0.0183 ng·h/mL
Cmax ([2]; 30 mg): 0.3 ± 0.6 ng/mL
AUC(0-t) ([2]; 60 mg): 0.93 ng·h/mL
Cmax ([2]; 60 mg): 2.2 ± 1.4 ng/mL
Tmax ([2]; 60 mg): 5 min
AUC(0-t) ([2]; 90 mg): 0.758 ng·h/mL
Cmax ([2]; 90 mg): 2.4 ± 2.1 ng/mL
AUC(0-t) ([2]; 120 mg): 0.877 ng·h/mL
Cmax ([2]; 120 mg): 2.2 ± 1.8 ng/mL
Tmax ([2]; 120 mg): 2.5 min
maximum exposure values (Cmax) at mean dose-cohort level [3]: exceeding 2.0 ng/mL
mean Cmax values in the highest dose groups [3]: < 2.5 ng/mL
median tmax values across dose groups [3]: 0 to 0.083 h
number of AEs considered related to AP301 inhalation (healthy male subjects [4]): 7
overall frequency of AEs in subjects randomized to AP301 (healthy male subjects [4]): 25%
FEV1 declines of ≥20% from baseline (healthy male subjects [5]): no FEV1 declines of ≥20% from baseline were noted in any subject
effects on airway caliber or vital capacity (FVC, FEV1) (healthy male subjects [5]): absence of relevant dose-dependent effects
subjects with post-dose FEV1 decline of ≥15% from baseline (healthy male subjects [5]): only a single subject
content of eNO versus baseline and pooled placebo (healthy male subjects [6]): did not change
effects on vital signs (SBP, DBP, HR) (healthy male subjects [7]): no clinically meaningful dose-or time-dependent effects
QTc value (healthy male subjects [8]): ≤ 450 milliseconds
changes in ECG outcome variables (healthy male subjects [8]): no clinically meaningful or remarkable dose-or time-dependent changes
changes in safety laboratory variables (healthy male subjects [9]): No clinically meaningful or remarkable dose-or time-dependent changes
increase of amiloride-sensitive Na+ currents (via ENaC) versus baseline [10, 18]: about 9 fold
increase of amiloride-sensitive Na+ currents (via ENaC) versus baseline [11, 18]: ~13 fold
increase of amiloride-sensitive Na+ currents (via ENaC) versus baseline [12, 18]: ~16 fold
concentration range in which ENaC activation was dose-dependent (ENaC): 5 to 100 nM
oxygenation (PaO2/FiO2) [13]: significant improvement
pulmonary shunt fraction (Qs/Qt) [13]: reduction
effective pharmacological dose range (animal models): 0.5–1.0 mg/kg BW
absorption from the pulmonary compartment into the systemic circulation [14]: hardly absorbed
absorption from the pulmonary compartment into the systemic circulation [15]: hardly absorbed
absorption from the pulmonary compartment into the systemic circulation [16]: hardly absorbed

N=C(N)NC(=O)c1nc(Cl)c(N)nc1N [amiloride, reference compound]
effect on the AP301-induced increase of Na+ current [10]: could be inhibited
effect on the AP301-induced increase of Na+ current [11]: could be inhibited
effect on the AP301-induced increase of Na+ current [12]: could be inhibited
